From ChEMBL document CHEMBL1150769, “Aroyl hydrazones of 2-phenylindole-3-carbaldehydes as novel antimitotic agents” (Bioorg Med Chem, 2008)
The source made the active and inactive calls. The calls are words filed in the database; no cut-off is given here.

Experiments:
MDA-MB-231 [1] = test: Antiproliferative activity against human MDA-MB-231 cells after 4 days by microplate assay; assay type: functional, cell-based; conditions: MDA-MB-231, 96 h
How it was run: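 MDA-MB 231 cells grown in McCoy-5a with L-glutamine, gentamycin, NaHCO3 and 5% FCS; 2–3 days growth at 37 °C, 5% CO2 before compound in fresh medium (controls 0.1% DMF); about 4 days exposure; 1% glutaric dialdehyde fixation, 0.02% crystal violet, 70% EtOH elution, OD 578 nm; mean of two experiments with 16–24 replicates.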

MCF7 = test: Antiproliferative activity against human MCF7 cells after 5 days by microplate assay; assay type: functional, cell-based; conditions: MCF7, 120 h
How it was run: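 MCF-7 cells grown in EMEM with sodium pyruvate, gentamycin, NaHCO3, phenol red and 10% FCS; seeded in 96-well plates and grown 2–3 days at 37 °C, 5% CO2, then medium with compound (DMF stock; controls 0.1% DMF) for 5 days; glutaric dialdehyde fixation, 0.02% crystal violet stain, ethanol extraction, OD 578 nm; mean of two experiments, 16–24 replicates.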

U373 MG [2] = test: Antiproliferative activity against human U373 MG cells at 50 nM after 72 hrs; assay type: functional, cell-based; conditions: U-373MG ATCC
How it was run: (§1)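 U-373 MG glioblastoma cells in EMEM-type medium with 5% FCS under permanent exposure to 10–200 nM; plates fixed with glutaric dialdehyde at various times, stored cold, then crystal violet stained together; absorbance expressed as corrected T/C = (T − C0)/(C − C0) × 100 (%).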

U373 MG [3] = test: Antiproliferative activity against human U373 MG cells at 200 nM after 100 hrs; assay type: functional, cell-based; conditions: U-373MG ATCC
How it was run: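 Confluent (resting) U-373 MG cultures exposed to compound, with DMSO solvent controls, for up to ~150 h; crystal violet staining of fixed cells at various times; effect expressed as cytocidal effect (%) versus time.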

U-87 MG [4] = test: Effect on cell morphology in human U87 MG cells assessed as disruption of microtubule network at 50 nM by confocal fluorescence microscopy; assay type: functional, cell-based; conditions: U-87MG ATCC
How it was run: (§2)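 U-87 MG cells at 75% confluence in chamber slides treated 3 h at 37 °C (EtOH vehicle); fixed in 4% paraformaldehyde, permeabilized with 1% Triton X-100; α-tubulin immunostained (Cy5 secondary), nuclei with SYTOX Green; imaged by confocal laser scanning microscopy.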

HL-60 [5] = test: Antiproliferative activity against human HL60 cells after 48 hrs by MTT assay; assay type: functional, cell-based; conditions: HL-60, 48 h
How it was run: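 HL-60 human leukemia cells kept in log growth in RPMI 1640 with 10% FCS, penicillin G and streptomycin; treated for 48 h; growth read by MTT assay; IC50 = 50% and IC90 = 90% inhibition of cell growth; values given ± SD.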

HL-60 [6] = test: Induction of apoptosis in human HL60 cells assessed as increase in caspase 3 activation at 500 nM after 24 hrs; assay type: functional, cell-based
How it was run: (§3)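 HL-60 cells (3 million at 5 × 10^5 cells/mL) treated 24 h at 37 °C, 5% CO2; hypotonic Hepes/DTT/EDTA/CHAPS lysates on ice; Ac-DMQD-AMC (1.0 μM final) cleaved 60 min at 30 °C; released AMC separated by RP-HPLC, quantified fluorometrically (ex 355 or 400, em 435 nm) against AMC standards; activity in pmol/min/mg; means of three experiments ± SD.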

HL-60 [7] = test: Induction of apoptosis in human HL60 cells assessed as increase in caspase 3 activation at 1 uM after 24 hrs; assay type: functional, cell-based
HL-60 [8] = test: Induction of apoptosis in human HL60 cells assessed as increase in caspase 9 activation at 1 uM after 24 hrs; assay type: functional, cell-based
U373 MG [9] = test: Antiproliferative activity against human U373 MG cells after 72 hrs; assay type: functional, cell-based; conditions: U-373MG ATCC
How it was run: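 Human U-373 MG glioblastoma cells grown in EMEM with sodium pyruvate, gentamycin, NaHCO3, phenol red and 5% FCS. Exposure was continuous at 10, 50, 100 and 200 nM, with DMF in the controls. Plates were fixed with glutaric dialdehyde at intervals and stained together with crystal violet. Absorbance read at 578 nm; corrected T/C% = (T − C0)/(C − C0) × 100.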

[10] = Inhibition of tubulin polymerization at 5 uM by microplate assay
How it was run: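 Tubulin suspended in cold G-PEM buffer with 5% glycerol and depolymerised at 0 °C. It was added to compound that had been diluted 1:10 from DMSO stock into G-PEM in wells prewarmed to 37 °C. Turbidity was read at 355 nm every minute for 28–30 min at 37 °C. Solvent controls held 1% DMSO; colchicine (5 µM) and paclitaxel (2 µM) were run as references.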

MDA-MB-231 [11] = test: Cell cycle arrest in human MDA-MB-231 cells assessed as decrease in accumulation at G1/G0 phase after 24 hrs by flow cytometry; assay type: functional, cell-based
How it was run: (§4)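 MDA-MB 231 cells at 70–80% confluence in 75 cm2 flasks exposed 24 h (DMF vehicle, 0.1% final); trypsinized, fixed in ice-cold 70% EtOH, DNA extraction buffer, propidium iodide stain ≥30 min at room temperature; 8000–15,000 events analysed by flow cytometry for sub-G1, G1/G0, S and G2/M fractions; representative of two experiments.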

MDA-MB-231 [12] = test: Cell cycle arrest in human MDA-MB-231 cells assessed as increase in accumulation at G2/M phase after 24 hrs by flow cytometry; assay type: functional, cell-based; how it was run: as §4
HL-60 [13] = test: Induction of apoptosis in human HL60 cells assessed as increase in caspase 3 activation at 2.0 uM after 24 hrs; assay type: functional
U373 MG [14] = test: Antiproliferative activity against human U373 MG cells at 10 nM; assay type: functional, cell-based; conditions: U-373MG ATCC; how it was run: as §1
HL-60 [15] = test: Induction of apoptosis in human HL60 cells assessed as caspase 3 activation at 100 nM after 24 hrs; assay type: functional, cell-based; how it was run: as §3
U-87 MG [16] = test: Effect on cell morphology in human U87 MG cells assessed as disruption of microtubule network at 10 nM by confocal fluorescence microscopy; assay type: functional, cell-based; conditions: U-87MG ATCC; how it was run: as §2
[17] = Inhibition of tubulin polymerization at 5 uM by microplate assay

SMILES	IC50 (MDA-MB-231 [1]) [nM]	IC50 (MCF7) [nM]	further results
CCCCc1ccc2[nH]c(-c3ccc(C(F)(F)F)cc3)c(/C=N/NC(=O)c3cccnc3)c2c1	97	260	–
CCCCc1ccc2[nH]c(-c3ccc(OC)cc3)c(/C=N/NC(=O)c3cccc(OC)c3)c2c1	55	–	–
CCCCc1ccc2[nH]c(-c3ccc(OC)cc3)c(/C=N/NC(=O)c3ccc(F)cc3)c2c1	19	84	Activity (U373 MG [2]): Active; Activity (U373 MG [3]): Active; Activity (U-87 MG [4]): inactive; IC50 (HL-60 [5]): 91 nM; IC90 (HL-60 [5]): 164 nM; Activity (HL-60 [6]): Active
CCCCc1ccc2[nH]c(-c3ccc(C(F)(F)F)cc3)c(/C=N/NC(=O)c3ccc(Cl)cc3)c2c1	329	1060	–
CCCCc1ccc2[nH]c(-c3ccc(OC)cc3)c(/C=N/NC(=O)c3ccncc3)c2c1	29	69	–
CCCCc1ccc2[nH]c(-c3ccc(C(F)(F)F)cc3)c(/C=N/NC(=O)c3ccc(OC)cc3)c2c1	284	618	–
CCCCc1ccc2[nH]c(-c3ccc(OC)cc3)c(/C=N/NC(=O)c3ccccn3)c2c1	34	160	IC50 (HL-60 [5]): 213 nM; IC90 (HL-60 [5]): 333 nM
CCCCc1ccc2[nH]c(-c3ccc(C(F)(F)F)cc3)c(/C=N/NC(=O)c3ccncc3)c2c1	94	100	Activity (HL-60 [7]): Active; Activity (HL-60 [8]): Active
CCCCc1ccc2[nH]c(-c3ccc(C(F)(F)F)cc3)c(/C=N/NC(=O)c3ccccc3)c2c1	300	460	–
CCCCc1ccc2[nH]c(-c3ccc(CC)cc3)c(/C=N/NC(=O)c3cccnc3)c2c1	53	100	–
C=C(C)[C@H]1Cc2c(ccc3c2O[C@@H]2COc4cc(OC)c(OC)cc4[C@@H]2C3=O)O1	–	–	Activity (U373 MG [9]): Active
COc1cc2c(c(OC)c1OC)-c1ccc(OC)c(=O)cc1[C@@H](NC(C)=O)CC2	–	–	Activity [10]: Active
CCCCc1ccc2[nH]c(-c3ccc(OC)cc3)c(/C=N/NC(=O)c3ccc(Cl)cc3)c2c1	90	220	–
COc1ccc(-c2[nH]c3ccc(C)cc3c2/C=N/NC(=O)c2ccncc2)cc1	290	200	–
CCCCc1ccc2[nH]c(-c3ccc(C(F)(F)F)cc3)c(/C=N/NC(=O)c3ccccn3)c2c1	260	310	–
CCCCc1ccc2[nH]c(-c3ccc(OC)cc3)c(/C=N/NC(=O)c3ccccc3)c2c1	32	130	Activity (MDA-MB-231 [11]): Active; Activity (MDA-MB-231 [12]): Active
CCCCc1ccc2[nH]c(-c3ccc(OC)cc3)c(/C=N/NC(=O)c3ccccc3OC)c2c1	21	71	IC50 (HL-60 [5]): 74 nM; IC90 (HL-60 [5]): 142 nM; Activity (HL-60 [6]): Active
CCCCc1ccc2[nH]c(-c3ccc(C(F)(F)F)cc3)c(/C=N/NC(=O)c3ccc([N+](=O)[O-])cc3)c2c1	2040	6340	–
CCCCc1ccc2[nH]c(-c3ccc(OC)cc3)c(/C=N/NC(=O)c3ccc(OC)cc3)c2c1	61	226	–
CCCCc1ccc2[nH]c(-c3ccc(CC)cc3)c(/C=N/NC(=O)c3ccncc3)c2c1	80	150	–
CCCCc1ccc2[nH]c(-c3ccc(OC)cc3)c(/C=N/NC(=O)c3ccc([N+](=O)[O-])cc3)c2c1	115	312	–
COc1cc([C@@H]2c3cc4c(cc3[C@@H](O[C@@H]3O[C@@H]5CO[C@@H](C)O[C@H]5[C@H](O)[C@H]3O)[C@H]3COC(=O)[C@H]23)OCO4)cc(OC)c1O [ETOPOSIDE]	–	–	IC50 (HL-60 [5]): 315 nM; Activity (HL-60 [13]): 3.37
CCCCc1ccc2[nH]c(-c3ccc(OC)cc3)c(/C=N/NC(=O)c3cccnc3)c2c1	35	75	Activity (U373 MG [14]): Active; Activity (U373 MG [3]): Active; IC50 (HL-60 [5]): 50 nM; IC90 (HL-60 [5]): 115 nM; Activity (HL-60 [15]): Active
CC[C@]1(O)C[C@H]2CN(CCc3c([nH]c4ccccc34)[C@@](C(=O)OC)(c3cc4c(cc3OC)N(C=O)[C@H]3[C@@](O)(C(=O)OC)[C@H](OC(C)=O)[C@]5(CC)C=CCN6CC[C@]43[C@@H]65)C2)C1 [VINCRISTINE]	6	2	Activity (U-87 MG [16]): Active
CCCCc1ccc2[nH]c(-c3ccc(OC)cc3)c(/C=N/O)c2c1	40	212	–
CCCCc1ccc2[nH]c(-c3ccc(OC)cc3)c(/C=N/NC(=O)c3cccc(O)c3)c2c1	30	–	–
CC(=O)O[C@H]1C(=O)[C@@]2(C)[C@H]([C@H](OC(=O)c3ccccc3)[C@]3(O)C[C@H](OC(=O)[C@H](O)[C@@H](NC(=O)c4ccccc4)c4ccccc4)C(C)=C1C3(C)C)[C@]1(OC(C)=O)CO[C@@H]1C[C@@H]2O	–	–	Activity [17]: Active
